The assay has as its target Integrase (Human immunodeficiency virus 1, UniProt Q7ZJM1). Kind of assay: Inhibitory activity against HIV-1 integrase. In outline:
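Purified recombinant wild-type HIV-1 integrase, 200 nM final, preincubated with inhibitor for 30 min at 30 °C. Buffer: 25 mM MOPS pH 7.2, 7.5 mM MnCl2, 50 mM NaCl, 10% DMSO, 10% glycerol, BSA, DTT, 2-mercaptoethanol. Then 20 nM 5'-32P-labeled 21mer U5 duplex added for 60 min. Products run on denaturing 20% polyacrylamide gel and quantified by phosphorimager.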

Where only a bound is given, the exact number is not on record here.

The IC50 is the point on the concentration scale where inhibition reaches its midpoint. High values mean weaker potency in that assay, low ones greater potency in that assay.

Sequence of Integrase (Q7ZJM1 whole entry): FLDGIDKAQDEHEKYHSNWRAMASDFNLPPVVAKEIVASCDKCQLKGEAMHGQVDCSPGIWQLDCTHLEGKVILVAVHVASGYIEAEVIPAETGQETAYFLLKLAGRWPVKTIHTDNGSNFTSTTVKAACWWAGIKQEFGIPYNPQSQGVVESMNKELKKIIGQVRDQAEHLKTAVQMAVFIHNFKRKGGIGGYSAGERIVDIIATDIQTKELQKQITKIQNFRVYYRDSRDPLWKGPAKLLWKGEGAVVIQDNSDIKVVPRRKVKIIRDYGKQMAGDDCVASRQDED

Consider `O=C1C(=O)c2ccccc2C(=O)C1=C(c1ccc(Cl)cc1)c1c(O)c(O)c2ccccc2c1O` [2-[4-chlorophenyl(3-hydroxy-1,4-dioxo-1,4-dihydro-2-naphthalenyl)methyl]-3-hydroxy-1,4-dihydro-1,4-naphthalenedione], for which the IC50 was > 100 µM.
The molecule `CCOc1ccc(C(=C2C(=O)C(=O)c3ccccc3C2=O)c2c(O)c(O)c3ccccc3c2O)cc1OC` [2-[4-ethoxy-3-methoxyphenyl(3-hydroxy-1,4-dioxo-1,4-dihydro-2-naphthalenyl)methyl]-3-hydroxy-1,4-dihydro-1,4-naphthalenedione] yielded an IC50 of 100 µM.
`COc1cc(C(=C2C(=O)C(=O)c3ccccc3C2=O)c2c(O)c(O)c3ccccc3c2O)cc(OC)c1OC` [NSC-117278]: the IC50 is > 100 µM.
The same measure for `CC(=O)c1cccc(NC(=O)C(=O)c2c(O)c3ccccc3oc2=O)c1` [N-(3-Acetyl-phenyl)-2-(4-hydroxy-2-oxo-2H-chromen-3-yl)-2-oxo-acetamide]: > 100 µM; for `O=C1C(=O)C(Sc2ccccc2)C(=O)c2ccccc21` (stereo not given) [NSC-108029]: > 100 µM.
The same measure for `O=C(c1cccc([N+](=O)[O-])c1)c1c(O)c2ccccc2oc1=O` [NSC-133800]: > 100 µM; for `Cc1ccc(S(=O)(=O)NN=C(CCN2CCCC2)CC(c2ccccc2)c2c(O)c3ccccc3oc2=O)cc1` (stereo not given) [NSC-647410]: > 100 µM; for `O=C1Oc2ccccc2C(O)C1Cc1c(O)c2ccccc2oc1=O` (stereo not given) [NSC-41834]: > 100 µM.
As for `CC(=C1C(=O)C(=O)c2ccccc2C1=O)c1c(O)c(O)c2ccccc2c1O` [2-hydroxy-3-[1-(3-hydroxy-1,4-dioxo-1,4-dihydro-2-naphthalenyl)ethyl]-1,4-dihydro-1,4-naphthalenedione], the figure is > 100 µM; as for `CN(C)c1ccc(C(=C2C(=O)C(=O)c3ccccc3C2=O)c2c(O)c(O)c3ccccc3c2O)cc1` [NSC-92203], > 100 µM.

(Values after BindingDB's records for doi:10.1021/jm960074e (National Cancer Institute-Bethesda, 1996).)
